Laboratory results as given in ChEMBL document CHEMBL1149273, “Calcitriol derivatives with two different side chains at C-20. II. Diastereoselective syntheses of the metabolically produced 24(R)-hydroxygemini” (J Med Chem, 2004).

Columns and labels:
[1] = Inhibition of INFgamma release in MLR cells; type: functional, cell-based; settings: Homo sapiens
Mus musculus [2] = test: Effect on calcium level in mouse at 1 […] after four diurnal doses; type: functional, organism-based
Summary of the method: (§1)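 Mice received four diurnal administrations of drug in Miglyol vehicle, with vehicle-dosed controls, across a series of dose levels. Calcium levels (mg/dL) were then measured and reported with standard errors. The […] was assigned from these calcium levels.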

Mus musculus [3] = test: Effect on calcium level in mouse at 3 […] after four diurnal doses; type: functional, organism-based; summary of the method: as §1
[4] = Maximum tolerated dose in mouse; type: ADME, organism-based; settings: in vivo
[5] = Inhibition of INFgamma release in MLR cells relative to calcitriol; type: functional, Homo sapiens
Mus musculus [6] = test: Effect on calcium level in mouse at 10 […] after four diurnal doses; type: functional, organism-based; summary of the method: as §1
Kidney = test: Metabolic stability in rat kidney perfusate; type: ADME, tissue-based
Mus musculus [7] = test: Effect on calcium level in mouse at 0.3 ug/kg after four diurnal doses
Mus musculus [8] = test: Effect on calcium level in mouse at 100 […] after four diurnal doses; type: functional, organism-based; summary of the method: as §1
Mus musculus [9] = test: Effect on calcium level in mouse at 30 […] after four diurnal doses; type: functional, organism-based; summary of the method: as §1

C=C1/C(=C\C=C2/CCC[C@]3(C)[C@@H](C(CCCC(C)(C)O)CCCC(C)(C)O)CC[C@@H]23)C[C@@H](O)C[C@@H]1O
IC50 [1]: 0.004 nM | Calcium level (Mus musculus [2]): 11.1 mg/dL | Calcium level (Mus musculus [3]): 12.3 mg/dL | MTD [4]: < 1 µg/kg | Ratio IC50 [5]: 0.1 | Calcium level (Mus musculus [6]): 16.7 mg/dL | Stability (Kidney): 80%

C=C1/C(=C\C=C2/CCC[C@]3(C)[C@@H]([C@@H](CCCC(C)(C)O)CC[C@@H](O)C(C)(C)O)CC[C@@H]23)C[C@@H](O)C[C@@H]1O
IC50 [1]: 0.579 nM | Calcium level (Mus musculus [2]): 9.73 mg/dL | Calcium level (Mus musculus [7]): 9.8 mg/dL | Calcium level (Mus musculus [3]): 9.63 mg/dL | MTD [4]: 3 µg/kg | Ratio IC50 [5]: 18

CC(C)(O)CCC[C@@H](CC[C@@H](O)C(C)(C)O)[C@H]1CC[C@H]2/C(=C/C=C3C[C@@H](O)C[C@H](O)C3)CCC[C@]12C
IC50 [1]: 3.86 nM | Calcium level (Mus musculus [2]): 9.53 mg/dL | Calcium level (Mus musculus [8]): 9.57 mg/dL | Calcium level (Mus musculus [3]): 9.9 mg/dL | Calcium level (Mus musculus [9]): 9.43 mg/dL | MTD [4]: > 100 µg/kg | Ratio IC50 [5]: 160 | Calcium level (Mus musculus [6]): 9.43 mg/dL

C=C1/C(=C\C=C2/CCC[C@]3(C)[C@@H]([C@H](CCCC(C)(C)O)CC[C@@H](O)C(C)(C)O)CC[C@@H]23)C[C@@H](O)C[C@@H]1O
IC50 [1]: 0.08 nM | Calcium level (Mus musculus [2]): 9.7 mg/dL | Calcium level (Mus musculus [7]): 9.6 mg/dL | Calcium level (Mus musculus [3]): 9.73 mg/dL | MTD [4]: 3 µg/kg | Ratio IC50 [5]: 2.5

CC(C)(O)CCCC(CCCC(C)(C)O)[C@H]1CC[C@H]2/C(=C/C=C3C[C@@H](O)C[C@H](O)C3)CCC[C@]12C
IC50 [1]: 0.044 nM | Calcium level (Mus musculus [3]): 10 mg/dL | Calcium level (Mus musculus [9]): 16.5 mg/dL | MTD [4]: 3 µg/kg | Ratio IC50 [5]: 1.8 | Calcium level (Mus musculus [6]): 12.5 mg/dL | Stability (Kidney): 80%

C=C1/C(=C\C=C2/CCC[C@]3(C)[C@@H]([C@H](C)CCCC(C)(C)O)CC[C@@H]23)C[C@@H](O)C[C@@H]1O [CALCITRIOL]
Stability (Kidney): < 50%

CC(C)(O)CCC[C@H](CC[C@@H](O)C(C)(C)O)[C@H]1CC[C@H]2/C(=C/C=C3C[C@@H](O)C[C@H](O)C3)CCC[C@]12C
IC50 [1]: 0.781 nM | Calcium level (Mus musculus [2]): 9.63 mg/dL | Calcium level (Mus musculus [8]): 10.8 mg/dL | Calcium level (Mus musculus [3]): 9.37 mg/dL | Calcium level (Mus musculus [9]): 9.77 mg/dL | MTD [4]: 30 µg/kg | Ratio IC50 [5]: 31 | Calcium level (Mus musculus [6]): 9.57 mg/dL
